Shown is part of a subset that was picked to be rich in hits.
YB-1 expression = YB-1 expression inhibition; U2OS, qRT-PCR YB-1 vs CDIP delta delta Cp, 16 h; stronger effect = higher value; zero = DMSO, each unit about twofold; delta delta Cp (YB-1 minus CDIP) (no concentration beside the values); actives 0.37% (n = 30,000); AID 434959;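 active = delta delta Cp rounded down to an integer at or above 3, about 3 SD of DMSO wells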;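 note: higher means less YB-1 transcript or more CDIP transcript relative to DMSO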
INS-1E ATP HTS = preserves ATP levels in cytokine-treated INS-1E cells; protection from cytokine-induced ATP loss, % at 10 µM; INS-1E cytokine-induced death, ATP luminescence, 48 h; normalised: neutral wells 0, positive control 100; AID 488910; actives 0.1% (n = 20,000);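 active = mean replicate protection from cytokine-induced ATP loss at least 50% and at least 75% of replicates each reaching 50%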
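Material: INS-1E rat cells; Quantity: 8000 cells/well; Buffer or medium: phenol-red-free RPMI with 5% fetal bovine serum; Probe or stimulus: cytokine cocktail of IFN-γ, TNF-α and IL-1β; Compound dosing: single test concentration per compound, delivered by pin transfer; Incubation: 48 h co-treatment, 10 min post-lysis read; Signal: CellTiter-Glo luminescence.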
T cruzi HTS = inhibitors of intracellular Trypanosoma cruzi | intracellular Trypanosoma cruzi in host cells, plate reader | AID 651903 | actives 4.9% (n = 22,000) | activity score (inhibition), % at 5.01 µM; in the data active = activity score above about 55%;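 note: parasites and compound incubated about four days before reading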
Large screens that a line does not name were inactive.

Cc1ccc(/C=N/NC(=O)CCCCCC(=O)O)o1	none
O=C(N/N=C/c1cc(Br)cc(Br)c1O)c1ccccn1	T cruzi HTS 78.3
Cc1c(NC2CS(=O)(=O)CC2O)c(=O)n(-c2ccccc2)n1C (stereo not drawn)	none (no result: INS-1E ATP HTS, T cruzi HTS)
C[C@@H]1CN([C@@H](C)CO)C(=O)c2cccc(NC(=O)C3CCCCC3)c2O[C@H]1CN(C)Cc1ccc(Oc2ccccc2)cc1	T cruzi HTS 66
Cc1cc(O)cc2c(=O)oc(CC(C)O)cc12 (stereo not drawn)	none (no result: INS-1E ATP HTS, T cruzi HTS)
COc1ccc(S(=O)(=O)N(C)C[C@H]2Oc3c(NC(=O)Nc4ccc(C(F)(F)F)cc4)cccc3C(=O)N([C@H](C)CO)C[C@@H]2C)cc1	T cruzi HTS inconclusive
C[C@@H]1CCCCO[C@@H](CN(C)Cc2ccccc2)[C@@H](C)CN([C@H](C)CO)C(=O)c2cc(NC(=O)Cc3ccccc3)ccc2O1	none
C[C@H]1CN([C@@H](C)CO)C(=O)Cc2cc(NC(=O)Nc3ccc(C(F)(F)F)cc3)ccc2O[C@@H]1CN(C)Cc1ccc(Cl)c(Cl)c1	none
C[C@H](CO)N1C[C@H](C)[C@H](CN(C)Cc2ccc(Oc3ccccc3)cc2)Oc2c(NC(=O)c3ccc(-c4nccs4)cc3)cccc2C1=O	T cruzi HTS 85.6
C[C@@H]1CN([C@H](C)CO)C(=O)c2cccc(NC(=O)c3ccc(-c4nccs4)cc3)c2O[C@H]1CN(C)Cc1ccc(Oc2ccccc2)cc1	T cruzi HTS 81.1
C[C@H](CO)N1C[C@H](C)[C@H](CN(C)Cc2ccc(Oc3ccccc3)cc2)Oc2c(NC(=O)C3CC3)cccc2C1=O	none
CC(=O)N/C(=C\c1ccccc1)C(=O)Nc1cccc(C#N)c1	none (no result: INS-1E ATP HTS, T cruzi HTS)
C[C@H]1CN([C@@H](C)CO)C(=O)c2cccc(NC(=O)Nc3ccc(C(F)(F)F)cc3)c2O[C@@H]1CN(C)Cc1ccc(C(F)(F)F)cc1	none
C[C@@H]1CN([C@@H](C)CO)C(=O)c2cccc(NC(=O)C3CC3)c2O[C@H]1CN(C)Cc1ccc(Oc2ccccc2)cc1	T cruzi HTS 63
C[C@@H]1CN([C@H](C)CO)C(=O)c2cccc(NC(=O)C3CCCCC3)c2O[C@H]1CN(C)Cc1ccc(Oc2ccccc2)cc1	T cruzi HTS 69
C[C@H](CO)N1C[C@H](C)[C@H](CN(C)Cc2ccc(Oc3ccccc3)cc2)Oc2c(NC(=O)C3CCOCC3)cccc2C1=O	none
C[C@@H]1CCCCO[C@H](CN(C)S(=O)(=O)c2ccccc2)[C@@H](C)CN([C@H](C)CO)C(=O)c2cc(NC(=O)Nc3ccc(C(F)(F)F)cc3)ccc2O1	T cruzi HTS 63.9
C[C@H](CO)N1C[C@H](C)[C@@H](CN(C)Cc2ccc(C(F)(F)F)cc2)Oc2c(NC(=O)Nc3ccc(F)cc3)cccc2C1=O	T cruzi HTS 74
CC/C=C\C=C1\C(=O)C=CC1CCCCCCCC(=O)O (stereo not drawn)	none (no result: INS-1E ATP HTS, T cruzi HTS)
C=CCNC(=O)[C@H]1[C@@H]2C(=O)O[C@@H](c3ccccc3)[C@@H](c3ccccc3)N2[C@@H](c2ccccc2OCCO)[C@]12C(=O)Nc1ccccc12	none (no result: INS-1E ATP HTS, T cruzi HTS)
O=S(=O)(N[C@@H]1CCN(Cc2ccc(OCCO)cc2)C1)c1cc(Cl)ccc1Cl	none (no result: INS-1E ATP HTS, T cruzi HTS)
C[C@@H]1CN([C@H](C)CO)C(=O)Cc2cc(NC(=O)Nc3ccc4c(c3)OCO4)ccc2O[C@H]1CN(C)Cc1ccccc1	none
COc1ccc(S(=O)(=O)N(C)C[C@H]2Oc3ccc(NC(=O)Nc4cccc5ccccc45)cc3C(=O)N([C@@H](C)CO)C[C@H]2C)cc1	T cruzi HTS 61.7
C/C(=C/COc1c(OC2OC(CO)C(O)C(O)C2O)ccc2ccc(=O)oc12)CO (stereo not drawn)	none (no result: INS-1E ATP HTS, T cruzi HTS)
C=CCOC(=O)[C@H]1[C@@H]2C(=O)O[C@@H](c3ccccc3)[C@@H](c3ccccc3)N2[C@@H](c2ccc(OCCOC(=O)[C@H]3C[C@H]4C(=O)N[C@@H](CCCCNC(C)=O)C(=O)N4[C@H]3c3cccc(OCCO)c3)cc2)[C@]12C(=O)Nc1ccccc12	none (no result: INS-1E ATP HTS, T cruzi HTS)
O=C(N/N=C/c1ccc(O)cc1)c1ccccc1O	none
C[C@@H]1CN([C@@H](C)CO)C(=O)c2cccc(NC(=O)Nc3ccc(C(F)(F)F)cc3)c2O[C@@H]1CN(C)Cc1ccc(C(F)(F)F)cc1	T cruzi HTS 81
O=C(N/N=C/c1cc(Br)c(O)c(Br)c1)c1ccccn1	none
C[C@H]1CN([C@@H](C)CO)C(=O)c2cc(NS(=O)(=O)c3cccs3)ccc2O[C@H]1CN(C)Cc1ccc(C(=O)Nc2ccccc2N)cc1	none
O=C(CCCCCC(=O)Nc1ccccc1O)N/N=C\c1cccnc1Br	none
O=C(N/N=C/c1ccc(-c2cccc(Cl)c2)o1)c1ccccn1	T cruzi HTS 85.2
C[C@@H]1CCCCO[C@@H](CN(C)S(C)(=O)=O)[C@@H](C)CN([C@H](C)CO)C(=O)c2cc(NC(=O)Nc3ccc(C(F)(F)F)cc3)ccc2O1	none
CCCc1nc2c([nH]1)C(c1cccc(O)c1)C(C#N)=C(N)O2 (stereo not drawn)	none (no result: INS-1E ATP HTS, T cruzi HTS)
C=C(C(=O)O)[C@@H]1CC[C@@]2(C)CC[C@@H](O)C(=C)C2C1 (stereo partly drawn)	YB-1 expression 3.58 (no result: INS-1E ATP HTS, T cruzi HTS)
O=C(CCCCC(=O)N/N=C/c1ccc(-c2cccc(Cl)c2)o1)NO	INS-1E ATP HTS 148.7
C[C@@H]1CN([C@H](C)CO)C(=O)c2cccc(NC(=O)C3CC3)c2O[C@@H]1CN(C)Cc1ccc(Oc2ccccc2)cc1	none
C=C1C(=O)O[C@@H]2/C=C(/CO[C@@H]3O[C@H](CO)[C@@H](O)[C@H](O)[C@H]3O)CC/C=C(/C=O)C[C@H](O)[C@@H]12	none (no result: INS-1E ATP HTS, T cruzi HTS)
C[C@H]1CN([C@@H](C)CO)C(=O)Cc2cc(NS(=O)(=O)c3cccs3)ccc2O[C@@H]1CN(C)Cc1ccc(C(=O)Nc2ccccc2N)cc1	none
Cc1ccc(S(=O)(=O)/C(C#N)=C/Nc2cc(C(F)(F)F)cc(C(F)(F)F)c2)cc1	none (no result: INS-1E ATP HTS, T cruzi HTS)
COc1ccc(NC(=O)Nc2ccc3c(c2)C(=O)N([C@H](C)CO)C[C@H](C)[C@H](CN(C)Cc2ccncc2)OCCCC[C@@H](C)O3)cc1	none
O=C(N=NC=C1C=CN(O)C=C1)c1ccccn1	none
CCC(=O)OCC(=O)[C@@]1(OC(=O)CC)[C@H](C)CC2C3C([C@@H](O)C[C@@]21C)[C@@]1(C)C=CC(=O)C=C1C[C@H]3Cl (stereo partly drawn)	none (no result: INS-1E ATP HTS, T cruzi HTS)
Cc1ccc(S(=O)(=O)N(C)C[C@H]2OCCCC[C@@H](C)Oc3ccc(NC(=O)NC(C)C)cc3C(=O)N([C@H](C)CO)C[C@@H]2C)cc1	none
